Measurements taken from ChEMBL document CHEMBL3045304, “Sesquiterpene lactones with potential use as natural herbicide models. 2. guaianolides” (2000).
Active and inactive are the calls of the source. No cut-off for these calls is given here.

Assays:
Lactuca sativa [1] = assay: Inhibition of germination of Lactuca sativa cv. Roman (lettuce) at 0.1 mM or 1 mM after 5 days relative to untreated control; assay type: functional
Outline: (§1)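 Lettuce and tomato seeds, 25 per dish on filter paper, received 5 mL test solution. Incubation was 5 days in the dark at 25 °C, with four replicates per concentration. Solutions were made at 10^-3 or 10^-4 M in 10 mM MES, diluted serially, and adjusted to pH 6.0. Parallel controls were run. Results are % difference from control.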

Solanum lycopersicum [2] = assay: Stimulation of hypocotyl length of Solanum lycopersicum cv. Tres Cantos (tomato) at 0.1 mM or 1 mM after 5 days relative to untreated control; assay type: functional; outline: as §1
Triticum aestivum [3] = assay: Stimulation of germination of Triticum aestivum cv. Cortex (wheat) at 0.1 mM or 1 mM after 5 days relative to untreated control; assay type: functional
Outline: (§2)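 Wheat: 10 seeds per dish on filter paper with 5 mL test solution, 5 days in the dark at 25 °C, 10 replicates per concentration. Stock test solutions were 10^-3 or 10^-4 M in 10 mM MES, with lower levels made by dilution, all at pH 6.0. Parallel controls were run. Output is % difference from control.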

Allium cepa [4] = assay: Inhibition of root length of Allium cepa cv. Valenciana (onion) at 0.1 mM or 1 mM after 5 days relative to untreated control; assay type: functional
Allium cepa [5] = assay: Stimulation of hypocotyl length of Allium cepa cv. Valenciana (onion) at 0.1 mM or 1 mM after 7 days relative to untreated control
Allium cepa [6] = assay: Inhibition of hypocotyl length of Allium cepa cv. Valenciana (onion) at 0.1 mM or 1 mM after 7 days relative to untreated control
Solanum lycopersicum [7] = assay: Inhibition of root length of Solanum lycopersicum cv. Tres Cantos (tomato) at 0.1 mM or 1 mM after 5 days relative to untreated control; assay type: functional; outline: as §1
Triticum aestivum [8] = assay: Inhibition of root length of Triticum aestivum cv. Cortex (wheat) at 0.1 mM or 1 mM after 5 days relative to untreated control; assay type: functional; outline: as §2
Solanum lycopersicum [9] = assay: Inhibition of hypocotyl length of Solanum lycopersicum cv. Tres Cantos (tomato) at 0.1 mM or 1 mM after 5 days relative to untreated control; assay type: functional; outline: as §1
Lactuca sativa [10] = assay: Stimulation of hypocotyl length of Lactuca sativa cv. Roman (lettuce) at 0.1 mM or 1 mM after 5 days relative to untreated control; assay type: functional; outline: as §1
Allium cepa [11] = assay: Stimulation of root length of Allium cepa cv. Valenciana (onion) at 0.1 mM or 1 mM after 7 days relative to untreated control
Lactuca sativa [12] = assay: Stimulation of root length of Lactuca sativa cv. Roman (lettuce) at 0.1 mM or 1 mM after 5 days relative to untreated control; assay type: functional; outline: as §1
Lepidium sativum [13] = assay: Inhibition of hypocotyl length of Lepidium sativum at 0.1 mM or 1 mM after 4 days relative to untreated control
Lepidium sativum [14] = assay: Inhibition of root length of Lepidium sativum at 0.1 mM or 1 mM after 4 days relative to untreated control
Allium cepa [15] = assay: Inhibition of germination of Allium cepa cv. Valenciana (onion) at 0.1 mM or 1 mM after 5 days relative to untreated control; assay type: functional
Lepidium sativum [16] = assay: Inhibition of germination of Lepidium sativum at 0.1 mM or 1 mM after 4 days relative to untreated control
Lactuca sativa [17] = assay: Stimulation of germination of Lactuca sativa cv. Roman (lettuce) at 0.1 mM or 1 mM after 5 days relative to untreated control; assay type: functional; outline: as §1
Lepidium sativum [18] = assay: Stimulation of root length of Lepidium sativum at 0.1 mM or 1 mM after 5 days relative to untreated control; assay type: functional
Triticum aestivum [19] = assay: Inhibition of hypocotyl length of Triticum aestivum cv. Cortex (wheat) at 0.1 mM or 1 mM after 5 days relative to untreated control; assay type: functional; outline: as §2
Triticum aestivum [20] = assay: Stimulation of root length of Triticum aestivum cv. Cortex (wheat) at 0.1 mM or 1 mM after 5 days relative to untreated control; assay type: functional; outline: as §2
Lactuca sativa [21] = assay: Inhibition of hypocotyl length of Lactuca sativa cv. Roman (lettuce) at 0.1 mM or 1 mM after 5 days relative to untreated control; assay type: functional; outline: as §1
Allium cepa [22] = assay: Stimulation of germination of Allium cepa cv. Valenciana (onion) at 0.1 mM or 1 mM after 5 days relative to untreated control; assay type: functional
Lactuca sativa [23] = assay: Inhibition of root length of Lactuca sativa cv. Roman (lettuce) at 0.1 mM or 1 mM after 5 days relative to untreated control; assay type: functional; outline: as §1
Solanum lycopersicum [24] = assay: Stimulation of germination of Solanum lycopersicum cv. Tres Cantos (tomato) at 0.1 mM or 1 mM after 5 days relative to untreated control; assay type: functional; outline: as §1
Triticum aestivum [25] = assay: Inhibition of germination of Triticum aestivum cv. Cortex (wheat) at 0.1 mM or 1 mM after 5 days relative to untreated control; assay type: functional; outline: as §2
Triticum aestivum [26] = assay: Stimulation of hypocotyl length of Triticum aestivum cv. Cortex (wheat) at 0.1 mM or 1 mM after 5 days relative to untreated control; assay type: functional; outline: as §2
Solanum lycopersicum [27] = assay: Inhibition of germination of Solanum lycopersicum cv. Tres Cantos (tomato) at 0.1 mM or 1 mM after 5 days relative to untreated control; assay type: functional; outline: as §1
Solanum lycopersicum [28] = assay: Stimulation of root length of Solanum lycopersicum cv. Tres Cantos (tomato) at 0.1 mM or 1 mM after 5 days relative to untreated control; assay type: functional; outline: as §1
Lepidium sativum [29] = assay: Stimulation of hypocotyl length of Lepidium sativum at 0.1 mM or 1 mM after 5 days relative to untreated control; assay type: functional

| SMILES | inhibition (INH) (Lactuca sativa [1]) | Activity (Solanum lycopersicum [2]) | Activity (Triticum aestivum [3]) | inhibition (Allium cepa [4]) | Activity (Allium cepa [5]) | inhibition (Allium cepa [6]) | inhibition (Solanum lycopersicum [7]) | inhibition (Triticum aestivum [8]) | inhibition (Solanum lycopersicum [9]) | Activity (Lactuca sativa [10]) | Activity (Allium cepa [11]) | Activity (Lactuca sativa [12]) | inhibition (INH) (Lepidium sativum [13]) | inhibition (INH) (Lepidium sativum [14]) | inhibition (Allium cepa [15]) | Activity (Lepidium sativum [16]) | inhibition (Lepidium sativum [16]) | Activity (Lactuca sativa [17]) | Activity (Lepidium sativum [18]) | inhibition (Triticum aestivum [19]) | other results |
| --- | --- | --- | --- | --- | --- | --- | --- | --- | --- | --- | --- | --- | --- | --- | --- | --- | --- | --- | --- | --- | --- |
| C=C1CC[C@H]2[C@H](C)C(=O)O[C@@H]2[C@@]2(O)C(=C)[C@H](O)C[C@@]12O | 20% | inactive | inactive | inactive | inactive | inactive | inactive | inactive | inactive | >40% | inactive | >40% | <20% | <20% | inactive | inactive | inactive | 20% | <20% | inactive | Activity (Triticum aestivum [20]): inactive; inhibition (INH) (Lactuca sativa [21]): >40%; Activity (Allium cepa [22]): inactive; inhibition (INH) (Lactuca sativa [23]): >40%; Activity (Solanum lycopersicum [24]): inactive; inhibition (Triticum aestivum [25]): inactive; Activity (Triticum aestivum [26]): inactive; inhibition (Solanum lycopersicum [27]): inactive; Activity (Solanum lycopersicum [28]): inactive; Activity (Lepidium sativum [29]): <20% |
| C=C1CC[C@H]2[C@H](CO)C(=O)O[C@@H]2[C@@]2(O)C(=C)[C@H](O)C[C@@H]12 | 20% | inactive | <20% | inactive | inactive | inactive | inactive | inactive | inactive | >40% | inactive | 20% | 20% | >40% | inactive | inactive | inactive | 20% | >40% | inactive | Activity (Triticum aestivum [20]): inactive; inhibition (INH) (Lactuca sativa [21]): >40%; Activity (Allium cepa [22]): inactive; inhibition (INH) (Lactuca sativa [23]): 20%; Activity (Solanum lycopersicum [24]): inactive; inhibition (INH) (Triticum aestivum [25]): <20%; Activity (Triticum aestivum [26]): inactive; inhibition (Solanum lycopersicum [27]): inactive; Activity (Solanum lycopersicum [28]): inactive; Activity (Lepidium sativum [29]): 20% |
